Assay outcomes (PubChem)
CHT inh: human CHT choline transport inhibition; Q9GZV3; CHT-expressing cells, membrane potential dye, choline response; hits give low values; B-score at 10 µM; actives 0.86% (n = 310,000); AID 488975;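 active = B-score over 3 SD under the library average, and starting fluorescence ratio not unusually high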;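 also: choline stimulus applied at its EC90 after an EC20 pre-addition; B-score computed on integrated fluorescence ratio after choline addition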
Target sequence (Q9GZV3 whole entry, looked up): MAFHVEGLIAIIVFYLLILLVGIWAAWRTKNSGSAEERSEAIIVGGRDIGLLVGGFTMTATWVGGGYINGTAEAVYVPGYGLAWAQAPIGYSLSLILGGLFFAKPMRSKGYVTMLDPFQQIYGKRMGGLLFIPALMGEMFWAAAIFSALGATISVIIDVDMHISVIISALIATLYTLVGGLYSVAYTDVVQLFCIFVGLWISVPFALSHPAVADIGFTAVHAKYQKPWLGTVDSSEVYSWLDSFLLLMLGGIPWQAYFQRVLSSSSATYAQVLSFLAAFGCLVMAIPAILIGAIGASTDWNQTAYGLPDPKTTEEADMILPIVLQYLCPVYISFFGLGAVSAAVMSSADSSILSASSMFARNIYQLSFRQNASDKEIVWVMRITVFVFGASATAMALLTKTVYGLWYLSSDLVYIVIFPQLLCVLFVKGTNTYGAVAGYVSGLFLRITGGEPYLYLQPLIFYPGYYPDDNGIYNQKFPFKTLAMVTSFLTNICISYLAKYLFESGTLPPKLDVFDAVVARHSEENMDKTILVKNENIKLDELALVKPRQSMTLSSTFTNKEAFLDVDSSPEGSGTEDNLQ
T cruzi repl: T. cruzi replication inhibition | actives 1.4% (n = 300,000) | AID 1885 | T. cruzi beta-gal in NIH3T3, luminescence, 90 h | inhibition, % (test concentration not listed);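 active = mean inhibition across valid replicates above about 55%, limit read from the data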;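 also: signal also drops with host cell toxicity which is not excluded here; 0% = plate median of DMSO wells and 100% = zero luminescence signal; higher percent means less beta-gal luminescence so fewer parasites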
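System: mouse NIH/3T3 fibroblasts infected with β-gal-expressing T. cruzi Tulahuen C4 / Input: NIH/3T3 cells, 5,000 per well / Buffer or medium: Low-serum DMEM with 2% FBS / Probe or stimulus: 5000 reporter trypomastigotes per well / Schedule: ≥90 h infection period, 3 h prior cell attachment / Measured by: GalScreen luminescence, 60 min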
PolyA inhibitor: blocks polyadenylation in yeast reporter cells. activity score, % at 12 µM. AID 1875. S. cerevisiae SKY197-pL101 polyadenylation reporter, beta-gal luminescence; efflux-impaired pdr1/pdr3 knockout yeast; score 100 = 6 SD above DMSO. actives 0.02% (n = 300,000);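 active = lowest replicate activity score at least 50, where 100 means six control SD above control mean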;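 also: yeast exposed to compound for 9 h at 30 °C; higher score means more reporter readthrough which indicates perturbed polyadenylation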
CHT allo act: allosteric activators of human choline transporter CHT | Q9GZV3 | CHT-expressing cells, membrane potential dye, choline EC20; hits give high values; LV-AA mutant CHT in HEK293 cells | B-score at 10 µM | actives 0.49% (n = 310,000);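 active = initial fluorescence not abnormally high and integrated response B-score, plate-corrected, over 3 SD above library mean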
CHT block conf: human CHT inhibition, confirmatory screen. shares compounds with CHT inh. CHT-expressing cells, choline membrane potential dye; LV-to-AA substituted CHT, HEK293 cells. CHT activity remaining % of control (hits give low values), % at 10 µM. actives 70% (n = 2,400);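 active = choline transporter activity left, mean of duplicates at 10 µM, below buffer-only control mean minus 3 SD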;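 also: depolarization triggered by choline at its EC90 following an EC20 pre-addition; 0% = hemicholinium-3 full block and 100% = buffer-only control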
HEK293 CHT ctr: counter-screen for CHT inhibitors: effect in parental HEK293 cells | shares compounds with CHT inh | membrane potential dye, choline response; active = decrease or increase beyond buffer ±3SD | membrane potential ratio readout (active if shifted either direction beyond buffer ±3SD; no single direction) at 10 µM | actives 4% (n = 2,400) | AID 493222;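 also: parental cells lack the transporter so any hit is non-specific; ratio is peak minus trough fluorescence over baseline after EC90 choline challenge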
Numbers without * were called inactive. In the library only some 2.6% were active in any assay of this set; here they are far more common.

For COc1ccc(CSc2nc3nc(C)cc(C)n3n2)cc1F the results were CHT inh -6*, T cruzi repl 4, PolyA inhibitor 0, CHT allo act inactive, CHT block conf 46%* and HEK293 CHT ctr inactive.
`COC(=O)CCCCCCCCCC[N+]1(C)CCCCC1` gave CHT inh -5.1*, T cruzi repl -9, PolyA inhibitor -5, CHT allo act inactive, CHT block conf 42%* and HEK293 CHT ctr inactive.
Screening CC(C)N1CC(C(=O)Nc2ccc(C#N)cc2)CC1=O (stereo not given) returned CHT inh inactive, T cruzi repl -16, PolyA inhibitor 17 and CHT allo act inactive.
For CC(C)c1ccc(CNCc2ccccc2)cc1 the results were CHT inh -5.1*, T cruzi repl 3, PolyA inhibitor 2, CHT allo act inactive, CHT block conf 42%* and HEK293 CHT ctr -15*.
`CC(Nc1cc(N2CCNCC2)ccc1[N+](=O)[O-])c1ccccc1` (stereo not given) gave CHT inh -6.4*, T cruzi repl 7, PolyA inhibitor -11, CHT allo act inactive, CHT block conf 35%* and HEK293 CHT ctr 2.7*.
For C=CCNc1nc(SC)nc2ccsc12 the results were CHT inh -11*, T cruzi repl 7, PolyA inhibitor -8, CHT allo act inactive, CHT block conf 3.0%* and HEK293 CHT ctr inactive.
Screening CCCOc1ccc(C(CC(=O)O)NC(=O)CC(c2ccccc2)c2ccccc2)cc1 (stereo not given) returned CHT inh -6.8*, T cruzi repl 12, PolyA inhibitor 8, CHT allo act inactive, CHT block conf 24%* and HEK293 CHT ctr inactive.
For CN(C)CC#CCC(O)(c1ccccc1)C1CCCCC1 (stereo not given) the results were CHT inh inactive, T cruzi repl 0, PolyA inhibitor 13 and CHT allo act inactive.
Cc1ccc(-c2nc(CS(=O)CC(=O)NCCCN3CCN(Cc4ccccc4)CC3)c(C)o2)cc1 (stereo not given) was read as CHT inh inactive, T cruzi repl 16, PolyA inhibitor -6 and CHT allo act inactive.
`COc1cccc(/C=N/NC(=O)CNC(=O)C(c2ccccc2)c2ccccc2)c1O` gave CHT inh inactive, T cruzi repl -15, PolyA inhibitor 27 and CHT allo act inactive.
N#C/C(=C(/O)c1ccccc1F)c1nc2cc(C(F)(F)F)ccc2s1 was read as CHT inh -5.5*, PolyA inhibitor -4, CHT allo act inactive, CHT block conf 48%* and HEK293 CHT ctr inactive.
C=Cn1cc[n+](CC(=O)c2ccc(Cl)c(Cl)c2)c1 was read as CHT inh -7.2*, T cruzi repl 1, PolyA inhibitor -7, CHT allo act inactive, CHT block conf 48%* and HEK293 CHT ctr inactive.
O=C(c1ccco1)N1CCN(c2c([N+](=O)[O-])nn(-c3cccc(Cl)c3)[n+]2[O-])CC1 was read as CHT inh inactive, T cruzi repl 40, PolyA inhibitor -13 and CHT allo act inactive.
Screening CN=C1c2cc3cc(OC)ccc3n2CCN1Cc1ccccc1 returned T cruzi repl 12 and PolyA inhibitor 10.
`CCCCOc1ccc2ccccc2c1C=O` gave CHT inh inactive, T cruzi repl 3, PolyA inhibitor 21 and CHT allo act inactive.
Screening CCOC(=O)c1sc(NC(=O)CSc2nc3c(c(=O)n2-c2ccc(C)cc2)SCC3)c(C(=O)OCC)c1C returned CHT inh -7*, T cruzi repl 12, PolyA inhibitor 1, CHT allo act inactive, CHT block conf 69%* and HEK293 CHT ctr inactive.
CC1CCCCN1C(=O)c1ccc(C(=O)Nc2ccc(F)cc2)cc1 (stereo not given) was read as CHT inh -6.4*, CHT allo act inactive, CHT block conf 45%* and HEK293 CHT ctr inactive.
`Cc1sc[n+](CC(=O)c2ccc(Br)cc2)c1C` gave CHT inh -13*, T cruzi repl -5, PolyA inhibitor 3, CHT allo act inactive, CHT block conf 24%* and HEK293 CHT ctr inactive.
`COc1ccc(OC)c(NC(=O)CSc2nncc(=O)n2N)c1` gave CHT inh inactive, T cruzi repl -19, PolyA inhibitor -21 and CHT allo act inactive.
Screening C/C(=N\NC(=O)Cc1ccccc1)c1ccc(Cl)s1 returned CHT inh inactive, T cruzi repl 1, PolyA inhibitor -8 and CHT allo act inactive.
CCCCn1c(N)c(N(CCC(C)C)C(=O)c2ccc(C)c(S(=O)(=O)N3CCOCC3)c2)c(=O)[nH]c1=O was read as CHT inh inactive, T cruzi repl -10, PolyA inhibitor 1 and CHT allo act inactive.
CCCCNC(=O)/C(C#N)=C/c1ccc(-c2ccc(S(=O)(=O)N3CCOCC3)cc2)o1 was read as CHT inh -5*, T cruzi repl 12, PolyA inhibitor 7, CHT allo act inactive, CHT block conf 69%* and HEK293 CHT ctr inactive.
For c1ccc(-c2ncc(CN3CCN(c4ccccn4)CC3)[nH]2)cc1 the results were CHT inh inactive, T cruzi repl 21, PolyA inhibitor -16 and CHT allo act inactive.
O=C(NC1CCCC1)C(c1ccncc1)N(Cc1ccccc1)C(=O)Cc1cccs1 (stereo not given) was read as CHT inh inactive, T cruzi repl 33, PolyA inhibitor -6 and CHT allo act inactive.
Cn1c(SCc2nc3ccccc3s2)nnc1-c1cccs1 was read as CHT inh -5.1*, PolyA inhibitor 17, CHT allo act inactive, CHT block conf 56%* and HEK293 CHT ctr inactive.
For C[C@H](NC(=O)c1ccccc1)C(=O)Nc1nc(-c2ccccn2)cs1 the results were CHT inh inactive, T cruzi repl 3, PolyA inhibitor -10 and CHT allo act inactive.
`O=C(C1=NNCC1c1ccccc1)C1OC1c1ccccc1` (stereo not given) gave CHT inh inactive, T cruzi repl -3, PolyA inhibitor -17 and CHT allo act inactive.
`COc1ccc(C2=NN(C(=O)CSc3nc(=O)n4cc(C)ccc4n3)C(c3ccc(C)cc3)C2)cc1` (stereo not given) gave CHT inh inactive, T cruzi repl 24, PolyA inhibitor 10 and CHT allo act inactive.
Screening C=CCSc1nnc(-c2ccncc2)n1-c1ccc(OCC)cc1 returned CHT inh -5.5*, T cruzi repl 17, PolyA inhibitor -22, CHT allo act inactive, CHT block conf 59%* and HEK293 CHT ctr -8.4*.
